How the values were obtained:
[1] = folding enthalpy; higher = less favourable; fluorescence melt of hairpins on a sequencing array, two-state fit; details: sodium 0.088 M
How it was run: (§1)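 Folding enthalpy and melting temperature were estimated with bootstrapped two-state fits and combined across four replicates by inverse-variance weighting, with fitted temperatures raised by 9.35 °C to match UV melts. The data were Cy3 fluorescence of library hairpins, with annealed Cy3 and quencher oligos, on a sequenced MiSeq flow cell in 50 mM Na-HEPES pH 8.0, 25 mM NaCl, imaged in 2.5 °C steps up to 60 °C and normalised to pre-quench Cy3 and control constructs.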

[2] = melting temperature; fluorescence melt of hairpins on a sequencing array, two-state fit, raised by 9.35 °C to match UV melts; details: sodium 0.088 M
How it was run: as §1

Sequence | folding enthalpy [1] | Tm [2]
GATCCACATGTGGATC ((((((....)))))) | -41 kcal/mol | 62.1 °C
GATCCACCCCTGGATC ((((((....)))))) | -37.2 kcal/mol | 49.9 °C
GATCCACCGATGGATC ((((((....)))))) | -36.7 kcal/mol | 49.2 °C
GATCCACCGCTGGATC ((((((....)))))) | -39.8 kcal/mol | 50 °C
GATCCACCTATGGATC ((((((....)))))) | -41.4 kcal/mol | 50.1 °C
GATCCACGACTGGATC ((((((....)))))) | -31.4 kcal/mol | 48.8 °C
GATCCACGAGTGGATC ((((((....)))))) | -39.8 kcal/mol | 62.8 °C
GATCCACGGCTGGATC ((((((....)))))) | -39.1 kcal/mol | 50.5 °C
GATCCACGGGTGGATC ((((((....)))))) | -39.6 kcal/mol | 58.8 °C
GATCCACGTTTGGATC ((((((....)))))) | -34.6 kcal/mol | 50.5 °C
GATCCACTGATGGATC ((((((....)))))) | -38.5 kcal/mol | 50.4 °C
GATCCACTGTGGATC ((((((...)))))) | -39.4 kcal/mol | 51.6 °C
GATCCACTGTTGGATC ((((((....)))))) | -30.4 kcal/mol | 49.9 °C
GATCCAGACCTGGATC ((((((....)))))) | -44.8 kcal/mol | 54.6 °C
GATCCAGAGTTGGATC ((((((....)))))) | -39.8 kcal/mol | 49.2 °C
GATCCAGATCTGGATC ((((((....)))))) | -48 kcal/mol | 54.3 °C
GATCCAGGATGGATC ((((((...)))))) | -40.5 kcal/mol | 57.8 °C
GATCCAGGGATGGATC ((((((....)))))) | -38.9 kcal/mol | 53.3 °C
GATCCAGGGTGGATC ((((((...)))))) | -31.5 kcal/mol | 49.3 °C
GATCCAGTAATGGATC ((((((....)))))) | -34.2 kcal/mol | 58.7 °C
GATCCAGTACTGGATC ((((((....)))))) | -47.2 kcal/mol | 57.1 °C
GATCCAGTCGTGGATC ((((((....)))))) | -35.9 kcal/mol | 52.8 °C
GATCCAGTTATGGATC ((((((....)))))) | -46.4 kcal/mol | 58.4 °C
GATCCAGTTGTGGATC ((((((....)))))) | -38.6 kcal/mol | 50.4 °C

Sequence | folding enthalpy [1] | Tm [2]
GATCCAGTTTGGATC ((((((...)))))) | -32.4 kcal/mol | 52.6 °C
GATCCATAAGTGGATC ((((((....)))))) | -39.2 kcal/mol | 51.9 °C
GATCCATACGTGGATC ((((((....)))))) | -51 kcal/mol | 54.5 °C
GATCCATACTTGGATC ((((((....)))))) | -37.3 kcal/mol | 54.4 °C
GATCCATCATGGATC ((((((...)))))) | -32.5 kcal/mol | 52.5 °C
GATCCATCCCTGGATC ((((((....)))))) | -35.4 kcal/mol | 51 °C
GATCCATGATGGATC ((((((...)))))) | -34.2 kcal/mol | 49.6 °C
GATCCATGCTTGGATC ((((((....)))))) | -43.6 kcal/mol | 55.1 °C
GATCCATGGATGGATC ((((((....)))))) | -39.1 kcal/mol | 53 °C
GATCCATGTTGGATC ((((((...)))))) | -36.8 kcal/mol | 52 °C
GATCCATGTTTGGATC ((((((....)))))) | -42.8 kcal/mol | 53.8 °C
GATCCATTGGTGGATC ((((((....)))))) | -44.4 kcal/mol | 53 °C
GATCCCACCCGGGATC ((((((....)))))) | -41.1 kcal/mol | 60 °C
GATCCCACCGGGGATC ((((((....)))))) | -32.3 kcal/mol | 63.7 °C
GATCCCACCTGGGATC ((((((....)))))) | -35.6 kcal/mol | 60.1 °C
GATCCCACTAGGGATC ((((((....)))))) | -33.1 kcal/mol | 65.9 °C
GATCCCACTGGGATC ((((((...)))))) | -34.8 kcal/mol | 60.9 °C
GATCCCAGAGGGATC ((((((...)))))) | -34.2 kcal/mol | 68.5 °C
GATCCCAGCCGGGATC ((((((....)))))) | -32.8 kcal/mol | 64.2 °C
GATCCCAGGGGGGATC ((((((....)))))) | -32.3 kcal/mol | 59.2 °C
GATCCCAGTAGGGATC ((((((....)))))) | -35 kcal/mol | 66 °C
GATCCCAGTCGGGATC ((((((....)))))) | -33.4 kcal/mol | 61.3 °C
GATCCCAGTTGGGATC ((((((....)))))) | -42 kcal/mol | 61.2 °C
GATCCCATACGGGATC ((((((....)))))) | -38.5 kcal/mol | 64.6 °C

Sequence | folding enthalpy [1] | Tm [2]
GATCCCATTGGGATC ((((((...)))))) | -31.9 kcal/mol | 65.5 °C
GATCCCATTGGGGATC ((((((....)))))) | -38.2 kcal/mol | 62.1 °C
GATCCCCACGGGATC ((((((...)))))) | -34.9 kcal/mol | 63.4 °C
GATCCCCATCGGGATC ((((((....)))))) | -35.4 kcal/mol | 58.2 °C
GATCCCCCAGGGATC ((((((...)))))) | -33.9 kcal/mol | 63.8 °C
GATCCCCCAGGGGATC ((((((....)))))) | -36.4 kcal/mol | 65.2 °C
GATCCCCCCGGGGATC ((((((....)))))) | -39.7 kcal/mol | 65.9 °C
GATCCCCCGGGGGATC ((((((....)))))) | -41.4 kcal/mol | 66 °C
GATCCCCGAGGGGATC ((((((....)))))) | -37.2 kcal/mol | 68.5 °C
GATCCCCGCGGGGATC ((((((....)))))) | -38.8 kcal/mol | 67.4 °C
GATCCCCGGGGGGATC ((((((....)))))) | -29.9 kcal/mol | 66.6 °C
GATCCCCGTGGGATC ((((((...)))))) | -27.8 kcal/mol | 65.2 °C
GATCCCCTAGGGATC ((((((...)))))) | -38.4 kcal/mol | 64.4 °C
GATCCCCTGAGGGATC ((((((....)))))) | -31.8 kcal/mol | 61.9 °C
GATCCCCTTAGGGATC ((((((....)))))) | -45 kcal/mol | 63.2 °C
GATCCCCTTCGGGATC ((((((....)))))) | -39.9 kcal/mol | 58.7 °C
GATCCCCTTTGGGATC ((((((....)))))) | -33.9 kcal/mol | 61 °C
GATCCCGAAAGGGGATC ((((((....))).))) | -31.4 kcal/mol | 57.8 °C
GATCCCGAAAGGGTCATC ((((((....)))..))) | -12.1 kcal/mol | 42.8 °C
GATCCCGAAAGGGTGATC ((((((....)))..))) | -16.1 kcal/mol | 39.8 °C
GATCCCGAAGGGGATC ((((((....)))))) | -19.7 kcal/mol | 65.5 °C
GATCCCGAGCGGGATC ((((((....)))))) | -40.5 kcal/mol | 61.6 °C
GATCCCGAGTGGGATC ((((((....)))))) | -33.7 kcal/mol | 61.1 °C
GATCCCGATCGGGATC ((((((....)))))) | -50.5 kcal/mol | 62.3 °C

Sequence | folding enthalpy [1] | Tm [2]
GATCCCGATGGGATC ((((((...)))))) | -36.5 kcal/mol | 61.3 °C
GATCCCGCCGGGGATC ((((((....)))))) | -37.7 kcal/mol | 63.1 °C
GATCCCGGAAACGGGACC (.(((((....))))).) | -11 kcal/mol | 46.7 °C
GATCCCGGTGGGGATC ((((((....)))))) | -40.2 kcal/mol | 59.3 °C
GATCCCGTAGGGGATC ((((((....)))))) | -23.4 kcal/mol | 62.9 °C
GATCCCGTGTGGGATC ((((((....)))))) | -33.9 kcal/mol | 63.9 °C
GATCCCGTTGGGGATC ((((((....)))))) | -42.4 kcal/mol | 64.7 °C
GATCCCTAAGGGATC ((((((...)))))) | -38.4 kcal/mol | 60.2 °C
GATCCCTACGGGGATC ((((((....)))))) | -39.4 kcal/mol | 62.1 °C
GATCCCTATCGGGATC ((((((....)))))) | -38 kcal/mol | 60.2 °C
GATCCCTATGGGATC ((((((...)))))) | -36.1 kcal/mol | 64.8 °C
GATCCCTCAGGGGATC ((((((....)))))) | -34.6 kcal/mol | 60.6 °C
GATCCCTCATGGGATC ((((((....)))))) | -37 kcal/mol | 62.6 °C
GATCCCTCCAGGGATC ((((((....)))))) | -39.1 kcal/mol | 63.9 °C
GATCCCTCCGGGGATC ((((((....)))))) | -31.3 kcal/mol | 65.3 °C
GATCCCTCCTGGGATC ((((((....)))))) | -37 kcal/mol | 61 °C
GATCCCTCGAGGGATC ((((((....)))))) | -41.7 kcal/mol | 62 °C
GATCCCTCGGGGATC ((((((...)))))) | -34.5 kcal/mol | 62.9 °C
GATCCCTGAGGGGATC ((((((....)))))) | -39.4 kcal/mol | 63 °C
GATCCCTGATGGGATC ((((((....)))))) | -41.1 kcal/mol | 59.8 °C
GATCCCTGCAGGGATC ((((((....)))))) | -37.8 kcal/mol | 66 °C
GATCCCTGTAGGGATC ((((((....)))))) | -41.1 kcal/mol | 65.8 °C
GATCCCTTGCGGGATC ((((((....)))))) | -39.6 kcal/mol | 60.7 °C
GATCCCTTTCGGGATC ((((((....)))))) | -48.2 kcal/mol | 60.1 °C

— the array DNA melting data of Ke et al. (doi:10.1101/2024.01.08.574731)
